Measured values as given in ChEMBL document CHEMBL1148460, “Interaction of cycloSal-pronucleotides with cholinesterases from different origins. A structure-activity relationship” (J Med Chem, 2004).

Key:
Acetylcholinesterase = Acetylcholinesterase (Electrophorus electricus, UniProt O42275); assay: Inhibitory activity towards Electrophorus electricus acetylcholinesterase
Vero = assay: Anti-HSV-1 activity tested in Vero cells; assay type: functional, cell-based; details: Chlorocebus sabaeus
Cholinesterase = Cholinesterase (Homo sapiens, UniProt P06276); assay: Inhibitory activity towards human butyrylcholinesterase
In short: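 Modified Rappaport assay following acetylcholine chloride hydrolysis to acetic acid, with m-nitrophenol indicator in phosphate buffer at pH 7.8 and NaCl. The compound is added in DMSO, and the reaction is started with serum (human, mouse or calf). A420 is read at 25 °C at 0 and 5 min. Final inhibitor is 0.1, 0.5, 1, 5, 10, 30 and 50 µM. IC50 is interpolated from ΔE plots in the pseudolinear region.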

[1] = Half-life was determined; assay type: ADME; details: human
CCRF-CEM [2] = assay: Anti-HIV-1 activity tested in human lymphocytic CEM cells; assay type: functional, cell-based
Human gammaherpesvirus 4 = assay: Anti-EBV activity blocking EBV-DNA synthesis; assay type: functional, organism-based
L1210 = assay: Antitumor activity tested in L1210 cells; assay type: functional, cell-based; details: Mus musculus
CCRF-CEM [3] = assay: Anti-HIV-2 activity tested in human lymphocytic CEM cells; assay type: functional, cell-based

Acetylcholinesterase, sequence (O42275 whole entry): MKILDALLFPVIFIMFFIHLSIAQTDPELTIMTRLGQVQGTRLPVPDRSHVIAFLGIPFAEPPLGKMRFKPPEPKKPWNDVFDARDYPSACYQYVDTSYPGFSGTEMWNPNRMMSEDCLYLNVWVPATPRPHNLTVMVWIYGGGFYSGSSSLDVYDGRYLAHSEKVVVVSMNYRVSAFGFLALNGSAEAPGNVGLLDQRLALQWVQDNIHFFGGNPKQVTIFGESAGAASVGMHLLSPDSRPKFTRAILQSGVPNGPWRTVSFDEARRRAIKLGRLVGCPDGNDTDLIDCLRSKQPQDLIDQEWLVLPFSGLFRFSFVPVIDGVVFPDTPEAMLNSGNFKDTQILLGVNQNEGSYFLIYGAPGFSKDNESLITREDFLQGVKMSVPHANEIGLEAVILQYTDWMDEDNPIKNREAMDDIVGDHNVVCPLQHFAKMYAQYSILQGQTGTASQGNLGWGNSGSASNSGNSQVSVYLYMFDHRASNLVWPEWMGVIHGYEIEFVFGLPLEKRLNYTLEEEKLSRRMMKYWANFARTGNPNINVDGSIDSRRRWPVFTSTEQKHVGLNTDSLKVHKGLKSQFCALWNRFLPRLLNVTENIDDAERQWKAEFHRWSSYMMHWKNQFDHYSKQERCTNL
Cholinesterase, sequence (P06276 whole entry): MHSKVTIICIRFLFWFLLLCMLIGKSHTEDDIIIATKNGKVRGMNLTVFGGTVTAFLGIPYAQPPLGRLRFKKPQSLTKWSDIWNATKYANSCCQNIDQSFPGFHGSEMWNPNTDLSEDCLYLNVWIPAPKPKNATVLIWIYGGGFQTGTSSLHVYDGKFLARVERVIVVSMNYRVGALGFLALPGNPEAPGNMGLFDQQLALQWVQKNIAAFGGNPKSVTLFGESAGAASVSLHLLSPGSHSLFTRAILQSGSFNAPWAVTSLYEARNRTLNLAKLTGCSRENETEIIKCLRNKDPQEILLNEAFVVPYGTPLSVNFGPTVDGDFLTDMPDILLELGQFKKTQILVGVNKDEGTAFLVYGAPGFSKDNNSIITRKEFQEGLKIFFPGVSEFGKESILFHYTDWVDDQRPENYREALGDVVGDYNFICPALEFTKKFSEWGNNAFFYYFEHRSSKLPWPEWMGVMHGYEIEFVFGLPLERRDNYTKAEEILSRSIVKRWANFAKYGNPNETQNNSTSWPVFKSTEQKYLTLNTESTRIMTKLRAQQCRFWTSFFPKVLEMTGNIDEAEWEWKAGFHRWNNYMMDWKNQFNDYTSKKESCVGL

Compound | IC50 (Acetylcholinesterase) [µM] | EC50 (Vero) [µM] | IC50 (Cholinesterase) [µM] | further results
Cc1cccc2c1OP(=O)(OCCOCn1cnc3c(O)nc(N)nc31)OC2 (stereo not drawn) | > 50 | 0.15 | > 50 | –
Cc1cccc2c1OP(=O)(OC[C@H](CO)OCn1cnc3c(O)nc(N)nc31)OC2 (stereo partly drawn) | > 50 | 3.3 | > 50 | –
Cc1cn(C2C=CC(COP3(=O)OCc4c(F)c(C(C)(C)C)cc(C(C)(C)C)c4O3)O2)c(=O)[nH]c1=O (stereo not drawn) | > 50 | – | 48 | half-life [1]: 6.2 h; EC50 (CCRF-CEM [2]): 0.16 µM
Cc1cccc2c1O[P@@](=O)(OC[C@@H](CO)OCn1cnc3c(O)nc(N)nc31)OC2 | > 50 | – | > 50 | EC50 (Human gammaherpesvirus 4): 3.29 µM
Cc1cccc2c1O[P@](=O)(OC[C@H]1OC(n3cc(F)c(=O)[nH]c3=O)C[C@@H]1O)OC2 (single isomer, unassigned) | > 50 | – | > 50 | EC50 (L1210): 0.044 µM
Cc1cn(C2C=CC(COP3(=O)OCc4cccc(CCC(=O)OC(C)(C)C)c4O3)O2)c(=O)[nH]c1=O (stereo not drawn) | > 50 | – | 3.4 | EC50 (CCRF-CEM [3]): 0.33 µM
Cc1cccc2c1OP(=O)(OCC(CO)CCn1cnc3c(O)nc(N)nc31)OC2 (stereo not drawn) | > 50 | 17.7 | > 50 | –
Cc1cccc2c1OP(=O)(OC[C@H]1O[C@@H](N3CC(/C=C/Br)C(=O)NC3=O)C[C@@H]1O)OC2 (stereo partly drawn) | > 50 | – | > 50 | EC50 (Human gammaherpesvirus 4): 4.1 µM
Cc1cccc2c1OP(=O)(OC[C@H]1O[C@@H](n3cc(F)c(=O)[nH]c3=O)C[C@@H]1O)OC2 (stereo partly drawn) | > 50 | – | > 50 | IC50 (L1210): 0.04 µM
